These results are taken from PubChem BioAssay AID775 (SRMLSC, 2007).

About 900 (0.69%) of roughly 130,000 compounds were called active. The full list was thinned out, with actives kept by preference. Unmarked numbers belong to inactive results.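 How the source made its calls: active means inhibition above a set limit, placed 3 SD over the median of all compounds (cut at about 26% in these data); inactive means the rest.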

A short description of this experiment: compounds extending yeast replicative lifespan, primary screen, S. cerevisiae, OD615 (AID 775).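 Further: 0% = nicotinamide-treated wells and 100% = cells grown without nicotinamide.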 The settings on record: S. cerevisiae growth with nicotinamide, at 10 µM, stronger effect = higher value, deaD strain in restrictive glucose medium. The procedure, abridged: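 Assay system: engineered S. cerevisiae DeaD replicative-lifespan strain, galactose-grown log-phase cells; Buffer or medium: CSMM-D glucose medium, restrictive; Probe or stimulus: nicotinamide 1.5 mM; Compound: single dose 10 µM compound, 0.25% DMSO; Schedule: 4 h preincubation then 48 h treatment at 30 °C; Technique: OD615 measurement.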
Consider `O=C(NCCOCc1ccc(Cl)cc1)c1ncn[nH]1`, for which the inhibition of the nicotinamide effect is 1.27%.
Regarding `CC(=C1C(=O)c2ccccc2C1=O)N1CCN(c2ccccn2)CC1`, the inhibition of the nicotinamide effect is 54.4% (active).
Take `Cc1cc(/C=C(/C#N)C(=O)Nc2ccc(Cl)cc2)c(C)n1-c1cccnc1`: the inhibition of the nicotinamide effect is 0.59%.
As for `N#C/C(=C\c1ccccc1C(F)(F)F)C(=O)Nc1ccccc1F`, the inhibition of the nicotinamide effect is 6.56%.
`O=C(CN1C(=O)CCC1=O)Nc1ccc(S(=O)(=O)N2CCOCC2)cc1`: the inhibition of the nicotinamide effect is -14.7%.
As for `Cc1cc(C=O)c(C)n1-c1ccc(NC2CCCCC2)c([N+](=O)[O-])c1`, the inhibition of the nicotinamide effect was -25.3%.
The same measure for `O=C(O)c1cccc2c1C(=O)N(C1CCCCC1)C2`: 63.7% (active); for `COc1cccc(NC(=O)CC(c2ccc(OC(C)C)cc2)c2ccccc2OC)c1` (stereo unspecified): 9.84%.
Regarding `Cc1cccc(NC(=S)Nc2ccc3cn[nH]c3c2)c1`, the inhibition of the nicotinamide effect was 3.23%.
`CC1(C)CC(=O)C(N=Nc2ccc(S(=O)(=O)N3CCCCCC3)cc2)=C(O)C1`: the inhibition of the nicotinamide effect is -0.81%.
For `CCN(CC)c1ccc([N+](=O)[O-])cc1C(=O)O`, the inhibition of the nicotinamide effect is 4.32%.
`COc1cc(/C=N\NC(=O)c2nonc2N)c(OC)cc1Br`: the inhibition of the nicotinamide effect is 5.5%.
Turning to `O=C(NCC1CCCO1)c1ccc2ccccc2n1` (stereo unspecified), the inhibition of the nicotinamide effect was -8.01%.
To `COC(=O)C1=C(NC(=O)C(C)(C)C)CCS1` belongs -1.21%; to `Cc1ccc(NC(=O)CCC(=O)N/N=C/c2ccco2)c(C)c1`, 0.43%.
For the compound `CC1(C)CC(=O)C=C(NC2CC(C)(C)NC(C)(C)C2)C1`, the inhibition of the nicotinamide effect is 5.33%.
Turning to `O=C(CN1C(=O)NC2(CCCCCC2)C1=O)NCc1cccs1`, the inhibition of the nicotinamide effect is 7.48%.
For `Cc1cccc(N2C(=O)SC(SC(=Nc3ccccc3)Nc3ccccc3)C2=O)c1` (stereo unspecified), the inhibition of the nicotinamide effect was 7.31%.
On to `COc1cc(C(=O)Nc2cc(C(F)(F)F)ccc2N2CCOCC2)ccc1O`, for which the inhibition of the nicotinamide effect is -3.94%.
Regarding `NC(=O)c1ccccc1N=Cc1ccc2ccccc2c1`, the inhibition of the nicotinamide effect was 8.87%.
The same measure for `O=C(O)c1cccc(N2C(=O)Nc3ccccc3N2O)c1`: 4.66%; for `CC(C)(C)c1ccc(/C=C/C(=O)Nc2ncccn2)cc1`: -2%.
Take `Cc1ccc(OCCOCCOc2ccc(Br)cc2/C=N\NC(=O)c2ccncc2)cc1`: the inhibition of the nicotinamide effect is -1.41%.
Take `Cc1nnc(C)n1/N=C/c1ccc(C(C)C)cc1`: the inhibition of the nicotinamide effect is 1.31%.
As for `CC1Cc2ccccc2N1C(=O)Cn1cnc2ccccc2c1=O` (stereo unspecified), the inhibition of the nicotinamide effect was 55.5% (active).
In the case of `Cc1[nH]c2ccccc2c1/C=N\NC(=O)Cn1nnc(-c2ccccc2)n1`, the inhibition of the nicotinamide effect is 1.83%.
With `CCCn1c(=O)c2c(C(F)(F)F)cc(-c3cccs3)nc2n(CCC)c1=O`, the inhibition of the nicotinamide effect is 3.84%.
Turning to `O=C(Nc1cc(C(F)(F)F)ccc1Cl)C(=O)N1CCCCC1`, the inhibition of the nicotinamide effect was -4.64%.
As to `CCOc1ncccc1C(=O)N(C)CC(=O)Nc1ccc(F)cc1`, the inhibition of the nicotinamide effect was 0.31%.
Consider `COC(=O)/C(C#N)=C/c1occc1C`, for which the inhibition of the nicotinamide effect is -5.74%.
Consider `Cc1cc(NS(=O)(=O)c2ccc(NC(=S)NC(=O)c3ccc(F)cc3Cl)cc2)no1`, for which the inhibition of the nicotinamide effect is -5.54%.
To `CCN(CC(=O)NCCc1ccccc1)S(=O)(=O)c1ccc(C)cc1` belongs 5.67%; to `O=S(=O)(ON(c1ccccc1)S(=O)(=O)c1ccccc1)c1ccccc1`, 43.7% (active).
To `Cc1cc(C(=O)N/N=C/c2cc([N+](=O)[O-])cc(C)c2O)n[nH]1` belongs -1.48%; to `O=C(CN1C2=NCCN2c2ccccc21)c1cccs1`, 0.42%.
With `O=C(COC(=O)CCCNC(=O)c1ccc(Cl)cc1)Nc1cc(Cl)ccc1Cl`, the inhibition of the nicotinamide effect is 5.47%.
Regarding `O=C1Cc2ccccc2Sc2ccc(Cl)cc21`, the inhibition of the nicotinamide effect was 38.7% (active).
With `CC12CCC(C(=O)N(c3cccc(Cl)c3)C1=O)C2(C)C` (stereo unspecified), the inhibition of the nicotinamide effect was 3.45%.
In the case of `COc1ccc([C@H]2[C@H](C(C)=O)N3N=Cc4ccccc4C3C23C(=O)OC(C)(C)OC3=O)cc1` (stereo partly specified), the inhibition of the nicotinamide effect was 30.5% (active).
For the compound `COC(=O)C1=NNC2(c3ccc(C)cc3)C(=O)N(c3cccc(C)c3C)C(=O)C12` (stereo unspecified), the inhibition of the nicotinamide effect was 14.3%.
With `Cc1cc(C)c(NC(=O)c2oc3ccccc3c2COc2ccccc2)c(C)c1`, the inhibition of the nicotinamide effect was 0.31%.
The same measure for `Cc1c(NC(=S)NCc2ccc(F)cc2)cccc1[N+](=O)[O-]`: 0.2%; for `Cc1cc(Cl)ccc1OCCCC(=O)NCc1ccncc1`: 1.85%; for `O=C1/C(=C\c2cccnc2)CN(Cc2ccccc2)C/C1=C\c1cccnc1`: 54.9% (active).
For `CCc1cc(-c2n[nH]c(=S)n2CC(C)C)cs1`, the inhibition of the nicotinamide effect is 7.5%.
Take `Cc1ccc(NN=C2C(=O)OC(C)(C)OC2=O)c(C)c1`: the inhibition of the nicotinamide effect is -2.15%.
Regarding `Cc1csc(NC(=S)Nc2cccc(Cl)c2)n1`, the inhibition of the nicotinamide effect was -1.45%.
Take `CNC(=O)/C(C#N)=C/c1c(F)cccc1Cl`: the inhibition of the nicotinamide effect was 43.1% (active).
As for `O=C(CSc1nc2ccccc2o1)N1c2ccccc2Sc2ccc(Cl)cc21`, the inhibition of the nicotinamide effect was -7.73%.
Consider `CCn1nc(C(=O)OCC(=O)N2c3ccccc3CC2C)c2ccccc2c1=O` (stereo unspecified), for which the inhibition of the nicotinamide effect was -14.7%.
Consider `CCOC(=O)C(C)Sc1nc2ccccc2c(=O)n1CC1CCCCC1` (stereo unspecified), for which the inhibition of the nicotinamide effect is 8.34%.
Take `Oc1ccc(Cl)cc1/C=N/c1nc2ccccc2[nH]1`: the inhibition of the nicotinamide effect is 6.53%.
For the compound `Cc1noc(/C=C/c2ccco2)c1S(=O)(=O)N1CCC(C(=O)Nc2ccc(Cl)cn2)CC1`, the inhibition of the nicotinamide effect is 10.7%.
For `O=C(Oc1ccc([N+](=O)[O-])cc1)c1ccc2ccccc2n1`, the inhibition of the nicotinamide effect is 75.9% (active).
For `NS(=O)(=O)c1ccc(CNC(=O)c2ccc(Cl)cc2[N+](=O)[O-])cc1`, the inhibition of the nicotinamide effect was 3.9%.
In the case of `COC(=O)c1ccc(C(=O)OC)c(NC(=S)N2CCN(c3ccc(F)cc3)CC2)c1`, the inhibition of the nicotinamide effect was -4.39%.
For the compound `O=C(CCCN1C(=O)/C(=C/c2ccco2)SC1=S)Nc1ccccc1`, the inhibition of the nicotinamide effect was 4.28%.
Turning to `Cc1c(NS(=O)(=O)c2ccc(NC3CCCC3)c([N+](=O)[O-])c2)c(=O)n(-c2ccccc2)n1C`, the inhibition of the nicotinamide effect was -2.8%.
The same measure for `O=C(Nc1ccc2ccccc2c1)/C(=C/c1cccc(Br)c1)NC(=O)c1ccco1`: -1.18%; for `COc1cc(C(=O)NNC(=O)c2ccc(S(=O)(=O)N3CCCCC3)cc2)cc(OC)c1OC`: -0.56%.
For `Cc1ccc(C(=O)OC2=CC(=O)CC(C)(C)C2)cc1`, the inhibition of the nicotinamide effect is 72.5% (active).
